Laboratory results from ChEMBL document CHEMBL1154778, “Synthesis and biological evaluation of C-5 methyl substituted 4-arylthio and 4-aryloxy-3-Iodopyridin-2(1H)-one type anti-HIV agents” (J Med Chem, 2009).

Columns and labels:
[1] = tested on: Human immunodeficiency virus 1; assay: Antiviral activity against HIV1 HXB2 harboring Y181C mutant reverse transcriptase infected in human MT4 cells after 5 days by MTT assay; format: functional, organism-based; conditions: Human immunodeficiency virus 1, HXB2, MT4, 120 h
Procedure, shortened: (§1)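 Mutant viruses were made by recombining the mutant PR-RT sequence into a PR-RT-deleted HIV-1 HXB2 proviral clone. MT4 cells were grown in RPMI 1640 with 10% FCS and antibiotics. Virus at 200 CCID50/well and 30000 cells/well were incubated with varied compound concentrations for 5 days at 37 °C, 5% CO2. MTT viability gave IC50, the concentration giving 50% infection versus the drug-free control.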

[2] = tested on: Human immunodeficiency virus 1; assay: Antiviral activity against HIV1 HXB2 harboring 190A mutant reverse transcriptase infected in human MT4 cells after 5 days by MTT assay; format: functional, organism-based; conditions: Human immunodeficiency virus 1, HXB2, MT4, 120 h; procedure, shortened: as §1
[3] = tested on: Human immunodeficiency virus 1; assay: Antiviral activity against HIV1 HXB2 harboring 101E mutant reverse transcriptase infected in human MT4 cells after 5 days by MTT assay; format: functional, organism-based; conditions: Human immunodeficiency virus 1, HXB2, MT4, 120 h; procedure, shortened: as §1
[4] = tested on: Human immunodeficiency virus 1; assay: Antiviral activity against HIV1 HXB2 harboring K103N mutant reverse transcriptase infected in human MT4 cells after 5 days by MTT assay; format: functional, organism-based; conditions: Human immunodeficiency virus 1, HXB2, MT4, 120 h; procedure, shortened: as §1
[5] = tested on: Human immunodeficiency virus 1; assay: Antiviral activity against HIV1 HXB2 harboring Y188L mutant reverse transcriptase infected in human MT4 cells after 5 days by MTT assay; format: functional, organism-based; conditions: Human immunodeficiency virus 1, HXB2, MT4, 120 h; procedure, shortened: as §1
[6] = tested on: Human immunodeficiency virus 1; assay: Antiviral activity against HIV1 HXB2 harboring K103N and Y181C mutant reverse transcriptase infected in human MT4 cells after 5 days by MTT assay; format: functional, organism-based; conditions: Human immunodeficiency virus 1, HXB2, MT4, 120 h; procedure, shortened: as §1
[7] = tested on: Human immunodeficiency virus 1; assay: Antiviral activity against HIV1 HXB2 harboring 100I mutant reverse transcriptase infected in human MT4 cells after 5 days by MTT assay; format: functional, organism-based; conditions: Human immunodeficiency virus 1, HXB2, MT4, 120 h; procedure, shortened: as §1
[8] = tested on: Human immunodeficiency virus 1; assay: Antiviral activity against HIV1 HXB2 harboring 106A mutant reverse transcriptase infected in human MT4 cells after 5 days by MTT assay; format: functional, organism-based; conditions: Human immunodeficiency virus 1, HXB2, MT4, 120 h; procedure, shortened: as §1
[9] = tested on: Human immunodeficiency virus 1; assay: Antiviral activity against HIV-1 LAI harboring wild type reverse transcriptase infected in human MT4 cells after 5 days by MTT assay; format: functional, organism-based; conditions: Human immunodeficiency virus 1, LAI, MT4, 120 h
Procedure, shortened: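 MT4 cells were kept in RPMI 1640 with 10% fetal calf serum and antibiotics at 37 °C, 5% CO2. A range of compound concentrations was incubated with HIV-1 LAI at 200 CCID50/well and 30000 MT4 cells/well for 5 days at 37 °C. Cell viability was read by MTT, and IC50 was the concentration giving 50% infection versus the drug-free control.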

[10] = Selectivity index, ratio of CC50 for human MT4 cells to IC50 for HIV-1 LAI harboring wild type reverse transcriptase infected in human MT4 cells; format: functional
Procedure, shortened: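 Cytotoxicity was measured in mock-infected MT4 cultures (30000 cells/well) given the same compound concentration range, run in parallel with the infected cultures for 5 days at 37 °C, 5% CO2, with MTT viability. CC50 was the concentration reducing viability by 50% versus the drug-free control. SI was CC50 divided by IC50 against HIV-1 LAI.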

[11] = tested on: Human immunodeficiency virus 1; assay: Antiviral activity against HIV1 HXB2 harboring 179E mutant reverse transcriptase infected in human MT4 cells after 5 days by MTT assay; format: functional, organism-based; conditions: Human immunodeficiency virus 1, HXB2, MT4, 120 h; procedure, shortened: as §1
[12] = tested on: Human immunodeficiency virus 1; assay: Antiviral activity against HIV1 HXB2 harboring 227L and 106A mutant reverse transcriptase infected in human MT4 cells after 5 days by MTT assay; format: functional, organism-based; conditions: Human immunodeficiency virus 1, HXB2, MT4, 120 h; procedure, shortened: as §1
[13] = tested on: Human immunodeficiency virus 1; assay: Antiviral activity against HIV1 HXB2 harboring 227C mutant reverse transcriptase infected in human MT4 cells after 5 days by MTT assay; format: functional, organism-based; conditions: Human immunodeficiency virus 1, HXB2, MT4, 120 h; procedure, shortened: as §1
[14] = tested on: Human immunodeficiency virus 1; assay: Antiviral activity against HIV1 HXB2 harboring 190S mutant reverse transcriptase infected in human MT4 cells after 5 days by MTT assay; format: functional, organism-based; conditions: Human immunodeficiency virus 1, HXB2, MT4, 120 h; procedure, shortened: as §1
[15] = tested on: Human immunodeficiency virus 1; assay: Antiviral activity against HIV1 HXB2 harboring 138K mutant reverse transcriptase infected in human MT4 cells after 5 days by MTT assay; format: functional, organism-based; conditions: Human immunodeficiency virus 1, HXB2, MT4, 120 h; procedure, shortened: as §1
[16] = tested on: Human immunodeficiency virus 1; assay: Antiviral activity against HIV1 HXB2 harboring 101E and K103N mutant reverse transcriptase infected in human MT4 cells after 5 days by MTT assay; format: functional, organism-based; conditions: Human immunodeficiency virus 1, HXB2, MT4, 120 h; procedure, shortened: as §1
[17] = tested on: Human immunodeficiency virus 1; assay: Antiviral activity against HIV1 HXB2 harboring 100I and K103N mutant reverse transcriptase infected in human MT4 cells after 5 days by MTT assay; format: functional, organism-based; conditions: Human immunodeficiency virus 1, HXB2, MT4, 120 h; procedure, shortened: as §1

SMILES | IC50 [1] [nM] | IC50 [4] [nM] | IC50 [5] [nM] | IC50 [9] [nM] | Ratio CC50/IC50 [10] | also measured
CCc1c(C)[nH]c(=O)c(N(C)C)c1Cc1cc(C)cc(C)c1 | 100 | 31.6 | 251 | 7.94 | 12589 | IC50 [2]: 63.1 nM; IC50 [3]: 15.8 nM; IC50 [6]: 794 nM; IC50 [7]: 50.1 nM; IC50 [8]: 39.8 nM
Cc1ccnc2c1NC(=O)c1cccnc1N2C1CC1 [NEVIRAPINE] | 10000 | – | 100000 | – | – | IC50 [11]: 195 nM; IC50 [12]: 163 nM; IC50 [13]: 135 nM; IC50 [6]: 100000 nM; IC50 [14]: 44 nM; IC50 [15]: 51 nM
O=C1Nc2ccc(Cl)cc2[C@@](C#CC2CC2)(C(F)(F)F)O1 [EFAVIRENZ] | – | – | – | – | – | IC50 [11]: 5.01 nM; IC50 [12]: 25.1 nM; IC50 [2]: 10 nM; IC50 [3]: 6.3 nM; IC50 [14]: 251 nM
Cc1cc(C)cc(Oc2c(Cn3ccnc3)c(C)[nH]c(=O)c2I)c1 | 10 | 2.51 | 31.6 | 1.99 | >50118 | IC50 [11]: 5.1 nM; IC50 [16]: 28.6 nM; IC50 [2]: 8 nM; IC50 [3]: 9.2 nM; IC50 [6]: 71.2 nM; IC50 [14]: 2.2 nM; IC50 [7]: 6.31 nM; IC50 [17]: 23.7 nM; IC50 [15]: 11.2 nM; IC50 [8]: 3.7 nM
Cc1cc(C)cc(Oc2c(COCc3ccccc3)c(C)[nH]c(=O)c2I)c1 | 31.6 | 31.6 | 125 | 7.94 | >12589 | –
Cc1cc(C)cc(Oc2c(CSCc3csc(C)n3)c(C)[nH]c(=O)c2I)c1 | 6.3 | 1 | 7.9 | 1 | >100000 | EC50 [12]: 158 nM; IC50 [13]: 39.8 nM; IC50 [7]: 3.16 nM; IC50 [17]: 158 nM
CC(=O)c1c(C)cn(Cc2c(C)[nH]c(=O)c(I)c2Sc2cc(C)cc(C)c2)c1C | 63 | 50.1 | 199 | 10 | 5012 | –
Cc1cc(C)cc(Oc2c(CNC(=O)c3cc4ccccc4o3)c(C)[nH]c(=O)c2I)c1 | 31.6 | 199 | 158 | 6.3 | >15849 | –
Cc1cc(C)cc(Sc2c(Cn3nc(-c4ccco4)nc3C)c(C)[nH]c(=O)c2I)c1 | 31.6 | 12.5 | 31.6 | 1.99 | >50119 | –
Cc1cc(C)cc(Oc2c(Cn3cnc(C#N)c3C#N)c(C)[nH]c(=O)c2I)c1 | 199 | 31.6 | 1000 | 10 | >10000 | –
Cc1cc(C)cc(Oc2c(Cn3cnc(C)n3)c(C)[nH]c(=O)c2I)c1 | 31.6 | 15.8 | 125 | 3.98 | >25118 | –
CNC(=O)CSCc1c(C)[nH]c(=O)c(I)c1Sc1cc(C)cc(C)c1 | 39.8 | 3.98 | 794 | 1.58 | >63096 | –
COCCC1CN(Cc2c(C)[nH]c(=O)c(I)c2Sc2cc(C)cc(C)c2)CCO1 (stereo not given) | 63 | 5.01 | 398 | 3.98 | 12589 | –
Cc1cc(C)cc(Sc2c(Cn3cnc(-c4ccccc4)n3)c(C)[nH]c(=O)c2I)c1 | 10 | 7.94 | 39.8 | 6.3 | >15849 | –
Cc1cc(C)cc(Sc2c(Cn3cc(Br)cn3)c(C)[nH]c(=O)c2I)c1 | 39.8 | 5.01 | 316 | 10 | >10000 | –
Cc1cc(C)cc(Sc2c(CN3CCOC(CCO)C3)c(C)[nH]c(=O)c2I)c1 (stereo not given) | 31.6 | 1.58 | 199 | 1.58 | 31623 | –
Cc1cc(C)cc(Oc2c(Cn3cncn3)c(C)[nH]c(=O)c2I)c1 | 10 | 3.98 | 100 | 1.99 | >50118 | –
COC1CCN(Cc2c(C)[nH]c(=O)c(I)c2Sc2cc(C)cc(C)c2)CC1 | 199 | 12.5 | 2000 | 3.98 | 10000 | –
Cc1cc(C)cc(Oc2c(COCc3cccs3)c(C)[nH]c(=O)c2I)c1 | 31.6 | 6.3 | 50.1 | 6.3 | >15849 | –
Cc1cc(C)cc(Sc2c(CSC(C)C)c(C)[nH]c(=O)c2I)c1 | 630 | 31.6 | 3160 | 7.94 | >12589 | –
Cc1cc(C)cc(Sc2c(CN3CCCCC3)c(C)[nH]c(=O)c2I)c1 | 794 | 31.6 | 7940 | 6.3 | >15849 | –
Cc1cc(C)cc(Sc2c(Cn3ccnc3)c(C)[nH]c(=O)c2I)c1 | 7.9 | 0.79 | 50.1 | 1.25 | 15849 | –
Cc1cc(C)cc(Oc2c(CSCC3CCCO3)c(C)[nH]c(=O)c2I)c1 (stereo not given) | 63 | 25.6 | 158 | 7.94 | >12589 | –
COCCSCc1c(C)[nH]c(=O)c(I)c1Oc1cc(C)cc(C)c1 | 7.94 | 1.58 | 31.6 | 1.99 | >50119 | IC50 [12]: 199 nM; IC50 [13]: 199 nM; IC50 [7]: 10 nM
